In assay [1] the test system is U2OS HRE-luciferase, zinc medium, luminescence. The assay can be described thus: HRE reporter activators under added zinc – cell-based, U2OS, luminescence, dry powder, set 2, mechanism study for HIF pathway activator project, dose response (AID 493234). A digest of the protocol: (§1)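 Material: human U2OS osteosarcoma cells stably expressing 3×HRE-driven luciferase reporter. Medium: phenol red-free DMEM, 10% FBS, no hygromycin. Timing: 24 h pre-growth, 24 h compound treatment. Detection: Steady-Glo luminescence.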

Assay in assay [2]: as above
Conditions: U2OS HRE-luciferase, zinc medium, luminescence; at 38 µM (top of the series). In outline: as §1

These results are taken from PubChem BioAssay AID493234 (Broad Institute, 2011).

Several values for one entry are separate records, joined by “and”; a condition that tells them apart may be missing. Equal values may be shown once. Activity calls are given as the source filed them.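 Rule for the calls: active = fitted curve rises to an activation of 500 at or below the top valid dose; inactive = the rest, including activity in the falling direction.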

Regarding `Clc1cccc(CNc2nc(-c3ccccn3)nnc2-c2ccccc2)c1`, the AC500 in assay [1] is 2 µM.

Regarding `C[C@@H](Nc1nc(-c2ccccn2)nnc1-c1ccccc1)C1CCCCC1`, the AC500 in assay [1] was 6.94 µM.

Consider `OCC1CCN(c2nc(-c3ccccn3)nnc2-c2ccccc2)CC1`, for which the AC500 in assay [1] was 21.1 µM.

With `Cc1cccc(NC(=O)c2cc(-c3ccccc3)on2)n1`, in assay [2], the activation is 24.2% (inactive).

As for `c1ccc(-c2nnc(-c3ccccn3)nc2N2CCC(c3ccccc3)C2)cc1` (configuration not stated), in assay [1], the AC500 is 3.01 µM.

As to `O=C(c1cc(-c2ccccc2)on1)N1CCC(N2CCOCC2)CC1`, the activation in assay [2] is 1.96% (inactive).

On to `CCCCNC(=O)c1cc(-c2ccccc2)on1`, for which the AC500 in assay [1] was 32.2 µM.

For the compound `c1ccc(-c2nnc(-c3ccccn3)nc2NCc2ccccn2)cc1`, the AC500 in assay [1] was 20.8 µM.

In the case of `O=C(NCCCN1CCOCC1)c1cc(-c2ccccc2)on1`, the activation in assay [2] is 449% (inactive).

As to `O=C(Nc1ncc(-c2ccccc2)o1)c1cc(-c2ccccc2)on1`, the activation in assay [2] was -4.08% (inactive).

In the case of `O=C(c1cc(-c2ccccc2)on1)N1CCc2cccnc21`, the activation in assay [2] was 3.59% (inactive).

Regarding `CC(C)(C)c1ccc(CNc2nc(-c3ccccn3)nnc2-c2ccccc2)cc1`, the AC500 in assay [1] is 2.89 µM.

`c1ccc(-c2nnc(-c3ccccn3)nc2NCc2cccnc2)cc1`: the AC500 in assay [1] is 19 µM.

As for `C[C@H](Nc1nc(-c2ccccn2)nnc1-c1ccccc1)C1CCCCC1`, the AC500 in assay [1] is 5.01 µM.

As for `c1ccc(-c2nnc(-c3ccccn3)nc2Nc2cnc3ccccc3n2)cc1`, in assay [2], the activation is -25.9% (inactive).

Regarding `O=C(Nc1nc2ccccc2s1)c1cc(-c2ccccc2)on1`, the activation in assay [2] was 14.8% (inactive).

For `O=C(c1cc(-c2ccccc2)on1)N1CCC(CO)CC1`, the activation in assay [2] was -4.31% (inactive).

With `Cc1cccc(CNc2nc(-c3ccccn3)nnc2-c2ccccc2)c1`, in assay [1], the AC500 is 6.47 µM.

Take `c1ccc(-c2nnc(Nc3nc(-c4ccccn4)nnc3-c3ccccc3)s2)cc1`: the activation in assay [2] is 141% (inactive).

Turning to `C=CCNc1nc(-c2ccccn2)nnc1-c1ccccc1`, in assay [1], the AC500 is 15 µM.

Turning to `Oc1ccc(CN2CCc3ccccc3C2)c2cccnc12`, in assay [2], the activation was -19.3% (inactive) and -19.9% (inactive).

Take `O=C(NC1Cc2ccccc2C1)c1cc(-c2ccccc2)on1`: the activation in assay [2] is 56% (inactive).

On to `c1ccc(-c2nnc(-c3ccccn3)nc2N2CCC(C3CCCCC3)C2)cc1` (configuration not stated), for which, in assay [1], the AC500 is 6.32 µM.

For `O=C(Nc1cn2ccccc2n1)c1cc(-c2ccccc2)on1`, in assay [2], the activation was 7.47% (inactive).

`COc1cccc(CNc2nc(-c3ccccn3)nnc2-c2ccccc2)c1`: the AC500 in assay [1] is 3.92 µM.

As to `COc1ccccc1N1CCN(Cc2ccc(O)c3ncccc23)CC1`, in assay [2], the activation is -1.45% (inactive).

Consider `O=C(NCCCO)c1cc(-c2ccccc2)on1`, for which, in assay [2], the activation is 325% (inactive).

With `c1ccc(-c2csc(Nc3nc(-c4ccccn4)nnc3-c3ccccc3)n2)cc1`, the activation in assay [2] is 86.1% (inactive).

Turning to `O=C(Nc1nnc(-c2ccccc2)s1)c1cc(-c2ccccc2)on1`, the activation in assay [2] is 4.85% (inactive).

For the compound `Oc1ccc(CN2CCC(Cc3ccccc3)CC2)c2cccnc12`, the activation in assay [2] was -5.34% (inactive).

Regarding `Cc1ccc(NC(=O)c2cc(-c3ccccc3)on2)cn1`, in assay [2], the activation is 20.6% (inactive).

Regarding `COc1ccc(CNc2nc(-c3ccccn3)nnc2-c2ccccc2)cc1`, in assay [1], the AC500 was 5.26 µM.

For `O=C(c1cc(-c2ccccc2)on1)N1CCN(c2ccncc2)CC1`, the activation in assay [2] was -5.2% (inactive).

On to `C[C@@H](Nc1nc(-c2ccccn2)nnc1-c1ccccc1)c1ccccc1`, for which the AC500 in assay [1] was 6.17 µM.

As to `c1ccc(-c2nnc(-c3ccccn3)nc2NCC2CCCCC2)cc1`, the AC500 in assay [1] was 5.43 µM.

For the compound `Cc1ccc(Nc2nc(-c3ccccn3)nnc2-c2ccccc2)cn1`, the AC500 in assay [1] is 17.8 µM.

For `O=C(NC1CCc2ccccc2C1)c1cc(-c2ccccc2)on1` (configuration not stated), the activation in assay [2] is -5.89% (inactive).

On to `O=C(Nc1nc(-c2ccccc2)cs1)c1cc(-c2ccccc2)on1`, for which, in assay [2], the activation was -1.71% (inactive).

For the compound `Cc1ccccc1CNc1nc(-c2ccccn2)nnc1-c1ccccc1`, the AC500 in assay [1] is 7.16 µM.

With `c1ccc(CNc2nc(-c3ccccn3)nnc2-c2ccccc2)cc1`, the AC500 in assay [1] is 6.89 µM.

For the compound `O=C(Nc1cnc2ccccc2c1)c1cc(-c2ccccc2)on1`, the activation in assay [2] is 10.1% (inactive).

In the case of `O=C(Nc1ccc2ccccc2n1)c1cc(-c2ccccc2)on1`, the activation in assay [2] is -7.7% (inactive).

Turning to `O=C(NCCCCO)c1cc(-c2ccccc2)on1`, in assay [1], the AC500 is 12.1 µM.

For the compound `c1ccc(-c2nnc(-c3ccccn3)nc2NCC2CCOCC2)cc1`, the AC500 in assay [1] is 18.8 µM.

On to `c1ccc(CCNc2nc(-c3ccccn3)nnc2-c2ccccc2)cc1`, for which the AC500 in assay [1] was 7.94 µM.

As for `O=C(c1cc(-c2ccccc2)on1)N1CCC(N2CCCC2)CC1`, the activation in assay [2] is 4.99% (inactive).

`CN1CCN(c2nc(-c3ccccn3)nnc2-c2ccccc2)CC1`: the AC500 in assay [1] is 15.8 µM.

Turning to `c1ccc(-c2nnc(-c3ccccn3)nc2N2CCC(N3CCOCC3)CC2)cc1`, the AC500 in assay [1] was 16.2 µM.

`Cn1c(-c2ccccc2)cnc1Nc1nc(-c2ccccn2)nnc1-c1ccccc1`: in assay [2], the activation was 109% (inactive).

On to `Cc1cccc(Nc2nc(-c3ccccn3)nnc2-c2ccccc2)n1`, for which the AC500 in assay [1] is 13.2 µM.

In the case of `c1ccc(-c2ccc(CNc3nc(-c4ccccn4)nnc3-c3ccccc3)cc2)cc1`, the AC500 in assay [1] was 3.41 µM.

Turning to `c1ccc(-c2nnc(-c3ccccn3)nc2N2CCN(c3ccncc3)CC2)cc1`, in assay [1], the AC500 was 15.3 µM.

For `CN(C)c1nc(-c2ccccn2)nnc1-c1ccccc1`, the AC500 in assay [1] is 20.2 µM.

Consider `c1ccc(-c2nnc(-c3ccccn3)nc2NCCCN2CCOCC2)cc1`, for which the AC500 in assay [1] is 16 µM.

Take `Cc1cccc(CNC(=O)c2cc(-c3ccccc3)on2)c1`: the activation in assay [2] is -0.529% (inactive).

Regarding `N#CC1(c2ccccc2)CCN(Cc2ccc(O)c3ncccc23)CC1`, in assay [2], the activation was 27.6% (inactive).

Consider `c1ccc(-c2cnc(Nc3nc(-c4ccccn4)nnc3-c3ccccc3)s2)cc1`, for which the activation in assay [2] was 19.5% (inactive).

As for `OCC1CCN(Cc2ccc(O)c3ncccc23)CC1`, the activation in assay [2] was 12.5% (inactive).

With `O=C(NCc1ccccc1)c1cc(-c2ccccc2)on1`, in assay [2], the activation was 32.9% (inactive).

Take `Oc1ccc(CN2CCC3CCCCC3C2)c2cccnc12` (configuration not stated): in assay [2], the activation was 275% (inactive).

For `Cc1ccc(CNc2nc(-c3ccccn3)nnc2-c2ccccc2)cc1C`, the AC500 in assay [1] was 2.19 µM.

On to `CC(Nc1nc(-c2ccccn2)nnc1-c1ccccc1)c1ccccc1` (configuration not stated), for which the AC500 in assay [1] was 9.22 µM.

For the compound `Cn1c(NC(=O)c2cc(-c3ccccc3)on2)nc2ccccc21`, the activation in assay [2] was -0.203% (inactive).

For `O=C(NCCN1CCOCC1)c1cc(-c2ccccc2)on1`, in assay [2], the activation was 430% (inactive).

In the case of `Cc1ccc(CNC(=O)c2cc(-c3ccccc3)on2)cc1`, in assay [2], the activation was -6.78% (inactive).

As to `CC(C)(C)OC(=O)N1CCN(Cc2ccc(O)c3ncccc23)CC1`, the activation in assay [2] is 4.29% (inactive).

As to `O=C(NCCCn1ccnc1)c1cc(-c2ccccc2)on1`, the AC500 in assay [1] was 16.4 µM.

Take `O=C(Nc1ncc2ccccc2n1)c1cc(-c2ccccc2)on1`: the activation in assay [2] was 34.5% (inactive).

With `c1ccc(-c2nnc(-c3ccccn3)nc2NCC2CC2)cc1`, in assay [1], the AC500 was 16.1 µM.

Take `c1ccc(-c2nnc(-c3ccccn3)nc2Nc2nc3ccccc3s2)cc1`: in assay [2], the activation is -16.5% (inactive).

As for `CN1CCN(C(=O)c2cc(-c3ccccc3)on2)CC1`, the activation in assay [2] was -12.5% (inactive).

`O=C(NCC1CCCCC1)c1cc(-c2ccccc2)on1`: in assay [2], the activation was 52.6% (inactive).

Regarding `Cn1c(-c2ccccc2)cnc1NC(=O)c1cc(-c2ccccc2)on1`, the activation in assay [2] is 9.13% (inactive).

`c1ccc(-c2nnc(-c3ccccn3)nc2NCCc2ccccn2)cc1`: the AC500 in assay [1] is 18 µM.

As for `Oc1ccc(CNC2Cc3ccccc3C2)c2cccnc12`, the activation in assay [2] was 217% (inactive).

Regarding `Oc1ccc(CNC2CCc3ccccc32)c2cccnc12` (configuration not stated), the activation in assay [2] was -23.4% (inactive).

Take `Cc1ccc(CNc2nc(-c3ccccn3)nnc2-c2ccccc2)cc1`: in assay [1], the AC500 was 7.26 µM.

In the case of `CC(C)(C)CCNc1nc(-c2ccccn2)nnc1-c1ccccc1`, the AC500 in assay [1] is 4.65 µM and 2.47 µM.

With `O=C(NCC1CC1)c1cc(-c2ccccc2)on1`, the activation in assay [2] was 386% (inactive).

Take `CN(C)CCNC(=O)c1cc(-c2ccccc2)on1`: the activation in assay [2] was 9.51% (inactive).

For `c1ccc(-c2nnc(-c3ccccn3)nc2NCCN2CCOCC2)cc1`, in assay [1], the AC500 was 15.7 µM.

For the compound `O=C(NCCN1CCCCC1)c1cc(-c2ccccc2)on1`, in assay [2], the activation was 32.2% (inactive).

For `Cc1ccccc1CNC(=O)c1cc(-c2ccccc2)on1`, the activation in assay [2] is 15.2% (inactive).

Regarding `CC(C)(C)CCNC(=O)c1cc(-c2ccccc2)on1`, the activation in assay [2] was 247% (inactive).

`c1ccc(-c2cccc(CNc3nc(-c4ccccn4)nnc3-c3ccccc3)c2)cc1`: the AC500 in assay [1] was 3.69 µM.

Consider `CC1CN(Cc2ccc(O)c3ncccc23)CC(C)O1` (configuration not stated), for which the activation in assay [2] was -5.99% (inactive).

As for `OCCCNc1nc(-c2ccccn2)nnc1-c1ccccc1`, the AC500 in assay [1] was 22.9 µM.
